Test results as given in ChEMBL document CHEMBL1138580, “Natural polyprenylated benzophenones inhibiting cysteine and serine proteases” (Eur J Med Chem, 2009).
Activity calls are given as the source filed them. No cut-off for these calls is given here.

Tests used:
[1] = molecular target: T1, Papain (Carica papaya, UniProt P00784); assay: Inhibition of Carica papaya papain by spectrofluorimetry
T1 sequence (P00784 whole entry): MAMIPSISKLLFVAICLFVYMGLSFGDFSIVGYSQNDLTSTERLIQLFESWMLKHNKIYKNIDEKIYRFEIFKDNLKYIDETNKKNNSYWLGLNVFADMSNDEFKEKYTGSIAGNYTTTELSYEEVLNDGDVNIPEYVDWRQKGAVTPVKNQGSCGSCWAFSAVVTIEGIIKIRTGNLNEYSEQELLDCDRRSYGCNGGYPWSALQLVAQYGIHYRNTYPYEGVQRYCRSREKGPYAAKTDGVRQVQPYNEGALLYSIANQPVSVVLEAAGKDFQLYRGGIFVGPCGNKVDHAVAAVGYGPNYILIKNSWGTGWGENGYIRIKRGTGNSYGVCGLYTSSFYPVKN
In short: (§1)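 Enzyme (papain and CatB DTT 10 mM-activated; trypsin not) incubated 5 min at 25 °C with DMSO-dissolved inhibitor, five concentrations; Z-FR-AMC started reaction, AMC ex 380/em 460 nm. Papain: phosphate 50 mM pH 6.8, EDTA 1.0 mM, 7.8 nM. CatB: Tris–HCl 50 mM pH 7.5, EDTA 5 mM, 1.0 nM. Trypsin: Tris–HCl pH 7.5, CaCl2 10 mM, 56.1 nM. IC50 from time-course dose–response; triplicate.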

[2] = molecular target: T2, Papain (Carica papaya) (UniProt P00784); settings: 0.2 uM
T2 sequence (whole entry): T1 sequence (P00784 whole entry)

[3] = molecular target: T2, Papain (Carica papaya); settings: 0.5 uM
[4] = Inhibition of trypsin by spectrofluorimetry
[5] = molecular target: T2, Papain (Carica papaya); assay: Inhibition of Carica papaya papain at 50 uM preincubated before DTT addition by fluorescence measurement
[6] = Inhibition of trypsin at 50 uM preincubated for 5 mins before addition of increasing concentration of substrate Z-FR-AMC
[7] = molecular target: T2, Papain (Carica papaya); assay: Inhibition of Carica papaya papain at 50 uM preincubated for 5 mins before addition of increasing concentration of substrate Z-FR-AMC
[8] = molecular target: Cathepsin B (Homo sapiens, UniProt P07858); assay: Inhibition of cathepsin B by spectrofluorimetry; in short: as §1
[9] = Inhibition of trypsin assessed as residual enzyme activity at 10 uM after 30 mins
[10] = molecular target: T2, Papain (Carica papaya); assay: Inhibition of Carica papaya papain assessed as residual enzyme activity at 9 uM after 30 mins
[11] = molecular target: T3, Cathepsin G (Homo sapiens, UniProt P08311); assay: Inhibition of cathepsin G by spectrofluorimetry
T3 sequence (P08311 whole entry): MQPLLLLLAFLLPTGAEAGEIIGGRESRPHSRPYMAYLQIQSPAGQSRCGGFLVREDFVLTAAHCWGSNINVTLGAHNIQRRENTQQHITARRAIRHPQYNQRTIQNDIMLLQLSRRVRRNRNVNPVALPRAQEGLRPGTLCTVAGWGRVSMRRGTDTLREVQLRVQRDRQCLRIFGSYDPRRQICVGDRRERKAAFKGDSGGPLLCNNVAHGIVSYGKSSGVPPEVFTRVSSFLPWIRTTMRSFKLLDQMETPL

Row | IC50 [1] [µM] | inhibition [2] | inhibition [3] | IC50 [4] [µM] | inhibition [5] | inhibition [6] | inhibition [7] | IC50 [8] [µM] | inhibition [9] | inhibition [10] | IC50 [11] [µM] | Compound
1 | 0.047 | Active | Active |  |  |  |  |  |  |  |  | CC(C)C[C@H](NC(=O)[C@H]1O[C@@H]1C(=O)O)C(=O)NCCCCN=C(N)N [E-64]
2 | 693 |  |  | 301 | inactive | inactive | inactive | 198 |  |  |  | O=C(c1ccccc1O)c1ccc(O)cc1O
3 | 3460 |  |  | 3470 | inactive | inactive | inactive | 289 |  |  |  | O=C(c1ccccc1)c1ccccc1 [BENZOPHENONE]
4 | 131 |  |  | 104 | inactive | inactive | inactive | 103 | Active | Active |  | CC(C)=CC[C@H]1C[C@@]2(CC=C(C)C)C(=O)C(C(=O)c3ccccc3)=C(O)[C@H](C2=O)C1(C)C [GARCINIAPHENONE]
5 | 1.9 |  |  |  | Active |  | Active | 2.1 |  | Active | 2.7 | CC(C)=CCC[C@]1(C)[C@@H](CC=C(C)C)C[C@]2(CC=C(C)C)C(=O)[C@@]1(CC=C(C)C)C(=O)C(C(=O)c1ccc(O)c(O)c1)=C2O [GUTTIFERONE A]
6 |  |  |  |  |  |  |  | 0.047 |  |  |  | CC(=O)N[C@@H](CC(C)C)C(=O)N[C@@H](CC(C)C)C(=O)N[C@H](C=O)CCCNC(=N)N [LEUPEPTIN]
